From article PMC6172068 (Cancer Science, 2018)

Test: Safety and tolerability
Assay type: in vivo, Japanese patients
Conditions: for Stomatitis / Subdural hematoma / Syncope / Thrombocytopenia / Tumor-associated fever / Vomiting / Anemia / Bone pain / Constipation / Corneal erosion / Cough / Diarrhea / Disseminated intravascular coagulation / Dysesthesia / Dysgeusia / ECG prolonged QT interval / Elevated ALT / Elevated AST / Elevated blood creatine phosphokinase / Elevated blood lactate dehydrogenase / Elevated liver enzymes (ALT, AST, and alkaline phosphatase) / Epistaxis / Febrile neutropenia / Headache / Hematoma / Hypertension / Hypokalemia / Hypotension / Hypoxia / Increased amylase / Insomnia / Lung infection / Nausea / Pleural effusion / Pneumonia / Pyrexia / Rash / Renal impairment / Sepsis / Somnolence: N = 24
In short: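 In this open-label study, once-daily oral dosing escalated 20–300 mg/d by Bayesian continual reassessment. DLTs were judged from Cycles 0 and 1, and MTD/RD came from the posterior mean DLT rate plus investigator assessment. Treatment-emergent AEs were graded by NCI-CTCAE v4.0 for seriousness, duration and relatedness. The safety analysis set comprised all patients given ≥1 dose.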

CCc1nc(C(N)=O)c(Nc2ccc(N3CCC(N4CCN(C)CC4)CC3)c(OC)c2)nc1NC1CCOCC1 [gilteritinib]
29.2%: patients with serious AEs (all doses, 7 of 24 patients) | Drug-related AE: elevated blood creatine phosphokinase (all doses, n = 7/24) | AE: diarrhea (any grade, all doses, n = 7/24) | AE: pyrexia (any grade, all doses, n = 7/24)
120 mg/day: recommended dose (RD) (once-daily oral, for subsequent studies)
66.7%: patients with grade ≥3 AEs (all doses, n = 16/24)
8.3%: drug-related AE leading to treatment discontinuation: pneumonia (n = 2/24) | drug-related grade ≥3 AE: pneumonia (n = 2, 40 and 300 mg/d) | drug-related grade ≥3 AE: anemia (n = 2, 200 and 300 mg/d) | drug-related grade ≥3 AE: febrile neutropenia (n = 2, 200 and 300 mg/d)
33.3%: Drug-related AE: elevated liver enzyme levels (all doses, n = 8/24) | AE: elevated blood lactate dehydrogenase (any grade, all doses, n = 8/24)
16.7%: Drug-related AE: diarrhea (all doses, n = 4/24) | Drug-related AE: hypertension (all doses, n = 4/24) | Drug-related AE: stomatitis (all doses, n = 4/24) | Drug-related AE: thrombocytopenia (all doses, n = 4/24) | grade ≥3 AE: thrombocytopenia (all doses, n = 4/24) | drug-related grade ≥3 AE: thrombocytopenia (n = 4, 200 and 300 mg/d)
5 (20.8%) n (%): Stomatitis (Grade 1-2)
3 (12.5%) n (%): Disseminated intravascular coagulation (Grade 3) | Febrile neutropenia (Grade 3) | Pneumonia (Grade 3)
25%: patients with AEs resulting in permanent discontinuation of gilteritinib (all doses, 6 of 24 patients) | Drug-related AE: elevated blood lactate dehydrogenase (all doses, n = 6/24)
0 n (%): Syncope (Grade 1-2) | Thrombocytopenia (Grade 1-2) | Constipation (Grade 3) | Corneal erosion (Grade 3) | Cough (Grade 3) | Dysesthesia (Grade 3) | Dysgeusia (Grade 3) | Elevated ALT (Grade 3) | Elevated AST (Grade 3) | Elevated liver enzymes (ALT, AST, and alkaline phosphatase) (Grade 3) | Epistaxis (Grade 3) | Headache (Grade 3) | Hematoma (Grade 3) | Hypertension (Grade 3) | Hypotension (Grade 3) | Hypoxia (Grade 3) | Insomnia (Grade 3) | Nausea (Grade 3) | Pleural effusion (Grade 3) | Pyrexia (Grade 3) | Rash (Grade 3) | Renal impairment (Grade 3) | Somnolence (Grade 3) | Stomatitis (Grade 3) | Subdural hematoma (Grade 3) | Tumor-associated fever (Grade 3) | Vomiting (Grade 3) | Anemia (Grade 4) | Bone pain (Grade 4) | Constipation (Grade 4) | Corneal erosion (Grade 4) | Cough (Grade 4) | Diarrhea (Grade 4) | Disseminated intravascular coagulation (Grade 4) | Dysesthesia (Grade 4) | Dysgeusia (Grade 4) | ECG prolonged QT interval (Grade 4) | Elevated ALT (Grade 4) | Elevated AST (Grade 4) | Elevated blood lactate dehydrogenase (Grade 4) | Elevated liver enzymes (ALT, AST, and alkaline phosphatase) (Grade 4) | Epistaxis (Grade 4) | Febrile neutropenia (Grade 4) | Headache (Grade 4) | Hematoma (Grade 4) | Hypertension (Grade 4) | Hypokalemia (Grade 4) | Hypotension (Grade 4) | Hypoxia (Grade 4) | Increased amylase (Grade 4) | Insomnia (Grade 4) | Lung infection (Grade 4) | Nausea (Grade 4) | Pleural effusion (Grade 4) | Pneumonia (Grade 4) | Pyrexia (Grade 4) | Rash (Grade 4) | Renal impairment (Grade 4) | Sepsis (Grade 4) | Somnolence (Grade 4) | Stomatitis (Grade 4) | Subdural hematoma (Grade 4) | Syncope (Grade 4) | Tumor-associated fever (Grade 4) | Vomiting (Grade 4) | Anemia (Grade 5) | Bone pain (Grade 5) | Constipation (Grade 5) | Corneal erosion (Grade 5) | Cough (Grade 5) | Diarrhea (Grade 5) | Disseminated intravascular coagulation (Grade 5) | Dysesthesia (Grade 5) | Dysgeusia (Grade 5) | ECG prolonged QT interval (Grade 5) | Elevated ALT (Grade 5) | Elevated AST (Grade 5) | Elevated blood creatine phosphokinase (Grade 5) | Elevated blood lactate dehydrogenase (Grade 5) | Elevated liver enzymes (ALT, AST, and alkaline phosphatase) (Grade 5) | Epistaxis (Grade 5) | Febrile neutropenia (Grade 5) | Headache (Grade 5) | Hematoma (Grade 5) | Hypertension (Grade 5) | Hypokalemia (Grade 5) | Hypotension (Grade 5) | Hypoxia (Grade 5) | Increased amylase (Grade 5) | Insomnia (Grade 5) | Lung infection (Grade 5) | Nausea (Grade 5) | Pleural effusion (Grade 5) | Pneumonia (Grade 5) | Pyrexia (Grade 5) | Rash (Grade 5) | Renal impairment (Grade 5) | Sepsis (Grade 5) | Somnolence (Grade 5) | Stomatitis (Grade 5) | Syncope (Grade 5) | Thrombocytopenia (Grade 5) | Tumor-associated fever (Grade 5) | Vomiting (Grade 5)
20.8%: Drug-related AE: renal impairment (all doses, n = 5/24) | AE: febrile neutropenia (any grade, all doses, n = 5/24) | AE: hypertension (any grade, all doses, n = 5/24) | AE: renal impairment (any grade, all doses, n = 5/24) | AE: stomatitis (any grade, all doses, n = 5/24)
1 (4.2%) n (%): Subdural hematoma (Grade 1-2) | Bone pain (Grade 3) | Diarrhea (Grade 3) | ECG prolonged QT interval (Grade 3) | Elevated blood lactate dehydrogenase (Grade 3) | Hypokalemia (Grade 3) | Increased amylase (Grade 3) | Lung infection (Grade 3) | Sepsis (Grade 3) | Elevated blood creatine phosphokinase (Grade 4) | Subdural hematoma (Grade 5)
200 mg/day: maximum tolerated dose (MTD) (once-daily oral, Bayesian CRM and investigator opinion)
24 patients: patients who experienced at least 1 AE (SAF, all doses)
12.5%: Drug-related AE: pyrexia (all doses, n = 3/24) | grade ≥3 AE: disseminated intravascular coagulation (all doses, n = 3/24) | grade ≥3 AE: elevated blood creatine phosphokinase (all doses, n = 3/24) | grade ≥3 AE: febrile neutropenia (all doses, n = 3/24) | grade ≥3 AE: pneumonia (all doses, n = 3/24) | drug-related grade ≥3 AE: increased blood creatine phosphokinase (n = 3, 200 and 300 mg/d)
2 (8.3%) n (%): Tumor-associated fever (Grade 1-2) | Vomiting (Grade 1-2) | Anemia (Grade 3) | Elevated blood creatine phosphokinase (Grade 3) | Syncope (Grade 3) | Thrombocytopenia (Grade 3) | Thrombocytopenia (Grade 4)
91.7%: patients with at least 1 treatment-related AE (all doses, n = 22/24)
37.5%: patients with drug-related grade ≥3 AEs (all doses, 9 patients) | AE: elevated blood creatine phosphokinase (any grade, all doses, n = 9/24) | AE: elevated liver enzymes (ALT, AST, alkaline phosphatase) (any grade, all doses, n = 9/24)
3 patients: patients who experienced DLTs during Cycle 0 and Cycle 1 (of the 24 patients in the SAF)
